The values below come from article PMC3479660 (Thrombosis and haemostasis, 2012).

Assay [1] deals with T1, P2Y12 receptor (Homo sapiens, UniProt Q9H244). Nature of the assay: [3H]PSB-0413 radioligand competition binding, Sf9 insect cell membranes. Conditions: for rank order of potency at labelled binding sites: unpublished data of the authors. (Loss of bound radioactivity is the signal in a displacement assay; it reports binding, not function.)
For assay [2], the system named is washed platelets. It counts as cell-based, human. The conditions noted are these: intermediates 30 μM vs 2-MeSADP 0.04 μM.
For assay [3], the target named is T1, P2Y12 receptor. In words: [35S]GTPγS binding in isolated platelet membranes. It is filed as biochemical. For orientation: Binding of GTPγS marks nucleotide exchange on a G protein.
In assay [4] the test system is human platelets. Nature of the assay: LTA with PRP: epinephrine-mediated platelet aggregation. The conditions noted are these: 30 μM FPP, epinephrine 1 μM. It counts as cell-based. Summed up: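 For light transmission aggregometry, human platelets were normalised to 300,000 cells/μl and exposed to 30 μM test compound before agonist. Epinephrine was added at 1 μM (n=15); the TRAP arm had n=7. Representative traces accompanied the bar data.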

Assay [5] has as its system human platelets. Nature of the assay: LTA with PRP: LPA-stimulated platelet shape change. It is filed as cell-based. The method, boiled down: (§1)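 Turbidimetric light transmission aggregometry was run on human PRP normalised to 300,000 cells/μl. Platelets were pre-treated for 5 min with 30 μM test compound, then given 10 μM LPA. Shape change was taken from the traces (n=10). Aggregation was reported as mean platelet aggregation in % (n=8).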

Assay [6] concerns human platelets. Nature of the assay: LTA with PRP: LPA-stimulated platelet aggregation. It is filed as cell-based. The conditions noted are these: 30 μM test compound pre-incubated, LPA 10 μM. Summed up:
as §1

For assay [7], the system named is washed platelets. Nature of the assay: Calcium flux assay on platelets. It is filed as cell-based, human. The conditions noted are these: 30 μM FPP.
Assay [8] deals with human platelets. In words: LTA: 2-MeSADP-stimulated platelet aggregation. It is filed as cell-based. Conditions: for effect on 2-MeSADP-stimulated platelet aggregation: 30 μM test compound, 30 nM 2-MeS-ADP, PRP. Summed up:
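In human PRP (300,000 cells/μl), aggregation was stimulated with 2-MeSADP (30 nM) with or without 30 μM test compound. Full 2-MeSADP concentration-response curves were run alone or after pre-incubation with 15 or 30 μM test compound. Values were normalised to 2-MeSADP alone and EC50 was derived from the curves; n=6.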

Assay [9] deals with human platelets. Nature of the assay: LTA with PRP: TRAP-mediated platelet aggregation. It counts as cell-based. The conditions noted are these: 30 μM FPP, TRAP 15 μM.

T1 sequence (Q9H244 whole entry): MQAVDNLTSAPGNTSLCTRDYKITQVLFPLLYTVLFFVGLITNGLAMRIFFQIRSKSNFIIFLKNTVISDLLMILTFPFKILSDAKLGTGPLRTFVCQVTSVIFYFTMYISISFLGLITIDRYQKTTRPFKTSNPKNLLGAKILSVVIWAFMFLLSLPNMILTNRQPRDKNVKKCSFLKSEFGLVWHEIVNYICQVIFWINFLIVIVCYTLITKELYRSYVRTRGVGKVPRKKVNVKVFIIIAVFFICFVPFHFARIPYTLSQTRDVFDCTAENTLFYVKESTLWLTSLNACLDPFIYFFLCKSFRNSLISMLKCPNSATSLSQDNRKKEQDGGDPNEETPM

Take `Nc1ncnc2c1ncn2[C@@H]1O[C@H](COP(=O)(O)OP(=O)(O)O)[C@@H](O)[C@H]1O` [ADP, adenosine diphosphate]: on P2Y12 receptor [1], the “extent of inhibition of [3H]PSB-0413 binding” value is “complete inhibition” and the “rank order of potency at labelled binding sites” value is “PSB-0739 ([21], [22]). >2-methylthio-ADP > ADP”.

In the case of `CC(C)=CCOP(=O)(O)OP(=O)(O)O.N.N.N` [DMAPP, γ,γ-dimethylallyl pyrophosphate triammonium salt], the “antagonistic activity on platelets stimulated by 2-MeSADP” value (shortened to “antagonistic activity”) in the assay on washed platelets [2] was “Only FPP displayed a statistically significant effect”.

For the molecule `CC(C)=CCCC(C)=CCCC(C)=CCOP(=O)(O)O.N.N` [FMP, 3,7,11-trimethyl-2,6,10-dodecatrien-1-yl monophosphate ammonium salt], the “antagonistic activity” value in the assay with washed platelets [2] was “Only FPP displayed a statistically significant effect”.

In the case of `CC(C)=CCCC(C)=CCCC(C)=CCOP(=O)(O)OP(=O)(O)O.N.N.N` [FPP, 3,7,11-Trimethyl-2,6,10-dodecatrien-1-yl pyrophosphate ammonium salt], the IC50 (usually the concentration needed to halve the response being measured) at P2Y12 receptor [3] amounted to 45 µM. At P2Y12 receptor [3] (FPP 1 M alone (so in the source)), the “effect of compound alone on [35S]GTPγS binding” value was “small, but significant, increase”. In addition, on P2Y12 receptor [3] (platelet membranes), the “concentrations at which FPP independently stimulated [35S]GTPγS binding” value is recorded as “below 6 μM”. Further, the “effect on epinephrine-stimulated platelet aggregation” value in the assay with human platelets [4] is reported as “unaffected”. The “effect on LPA-stimulated platelet shape change” value in the assay with human platelets [5] (30 μM FPP, 10 μM LPA, p=0.017) was “potentiated”. The “platelet shape change, compound alone” value with human platelets [5] (FPP alone) is given as “unable to show an effect”. In addition, the “effect on LPA-stimulated platelet aggregation” value with human platelets [6] is given as “no effect”. For the same molecule, the “effect on ADP-stimulated calcium signalling” value in the assay on washed platelets [7] (5 μM ADP) was “no statistical significance”. For the same molecule, the “effect on thrombin-stimulated calcium signalling” value with washed platelets [7] (thrombin 0.5 U/ml) is on record as “no statistical significance”. Also, at P2Y12 receptor [1], the IC50 turned out to be 65.8 µM and the “extent of inhibition of [3H]PSB-0413 binding” value is recorded as “partial inhibition”. The “maximal inhibition of [3H]PSB-0413 binding” value at P2Y12 receptor [1] (very high concentrations) is 30–40%. The “antagonistic activity” value with washed platelets [2] is “statistically significant effect”. Moreover, the “effect on 2-MeSADP-stimulated platelet aggregation” value with human platelets [8] was “clear, concentration-dependent inhibition”. Further, the inhibition (in general, the share of the control response that was lost under treatment) at 10 µM with human platelets [8] (Homo sapiens, Platelet, read-out: inhibition of 2-MeSADP-stimulated aggregation) turned out to be 40 ± 5%. Moreover, in the assay with human platelets [9], the “effect on TRAP-stimulated platelet aggregation” value was “unaffected”.

For the molecule `CC(C)=CCC/C(C)=C/CC/C(C)=C/CC/C(C)=C/COP(=O)(O)OP(=O)(O)O.N.N.N` [GGPP, all trans-3,7,11,15-tetra-methyl-2,6,10,14-hexadecatetraenyl pyrophosphate ammonium salt], in the assay on washed platelets [2], the “antagonistic activity” value is listed as “Only FPP displayed a statistically significant effect”.

`CC(C)=CCC/C(C)=C/COP(=O)(O)OP(=O)(O)O.N.N.N` [GPP, trans-3,7-dimethyl-2,6-octadienyl pyrophosphate ammonium salt]: the “antagonistic activity” value with washed platelets [2] is recorded as “Only FPP displayed a statistically significant effect”.

In the case of `C=C(C)CCOP(=O)(O)OP(=O)(O)O.N.N.N` [IPP, isopentenyl pyrophosphate triammonium salt], the “antagonistic activity” value with washed platelets [2] was “Only FPP displayed a statistically significant effect”.

As to `CCCCC/C=C\C/C=C\C/C=C\C/C=C\CCCC(=O)NCC(=O)O` [NAG, N-arachidonoylglycine, reference compound], the “effect on LPA-stimulated platelet aggregation” value with human platelets [6] is reported as “No statistically significant inhibitory effect”. Moreover, the “effect on 2-MeSADP-stimulated platelet aggregation” value in the assay with human platelets [8] was “without effect”.

As for `Nc1c(S(=O)(=O)[O-])cc(Nc2ccc(Nc3ccccc3)c(S(=O)(=O)[O-])c2)c2c1C(=O)c1ccccc1C2=O.[Na+].[Na+]` [PSB-0739, 1-amino-4-[4-phenylamino-sulfophenylamino]-9,10-dioxo-9,10-dihydroanthracene-2-sulfonic acid disodium salt], on P2Y12 receptor [1], the “extent of inhibition of [3H]PSB-0413 binding” value is reported as “complete inhibition” and the “rank order of potency at labelled binding sites” value was “PSB-0739 ([21], [22]). >2-methylthio-ADP > ADP”.

`CCCSc1nc(N[C@@H]2C[C@H]2c2ccc(F)c(F)c2)c2nnn([C@@H]3C[C@H](OCCO)[C@@H](O)[C@H]3O)c2n1` [ticagrelor, Ticagrelor, reference compound]: at P2Y12 receptor [3] (60 nM ticagrelor), the “effect on 2-MeSADP dose response curve of [35S]GTPγS binding” value was “right-shifted the dose response curve”. Also, the “effect on FPP-stimulated [35S]GTPγS binding” value at P2Y12 receptor [3] (10 μM ticagrelor) was “readily blocked”.
